Experimental data published in ChEMBL document CHEMBL3593222, “6-Phenoxy-2-phenylbenzoxazoles, novel inhibitors of receptor for advanced glycation end products (RAGE)” (Bioorg Med Chem, 2015).
Activity calls are given as the source filed them. No cut-off for these calls is given here.

Key:
HT-22 [1] = assay: (§1) Cytotoxicity against mouse HT22 cells assessed as cell viability at 10 uM after 18 hrs by MTT assay; format: cell-based; conditions: ht-22, 18 h, 10 µM
How it was run: (§2)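 HT22 cells were grown in DMEM with 10% FBS and penicillin/streptomycin at 37 °C in 5% CO2, and seeded at 5000 cells/well. Next day they were exposed to 10 µM compound for 18 h. MTT was then added for 3 h, formazan dissolved in acidic 2-propanol, and OD read at 570 nm. Viability is blank-corrected absorbance relative to control. Run in triplicate.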

[2] = target: Advanced glycosylation end product-specific receptor (Homo sapiens) (UniProt Q15109); assay: Inhibition of human RAGE-amyloid beta-42 interaction at 4 uM preincubated for 30 mins measured after 1 hr by FRET assay relative to control
How it was run: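 Biotinylated human RAGE (2.5 µg) was premixed with 200 ng Cy3-streptavidin in PBS for 30 min at rt. Aβ42-FITC (50 µL of 40 nM) and compound (50 µL of 4 µM) were then added, in 200 µL final volume with 0.1% DMSO. Fluorescence was read 1 h later. FRET efficiency was computed from donor emission with and without acceptor, and percent inhibition was taken against vehicle. Triplicate.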

[3] = Solubility of the compound in water; format: physicochemical; conditions: buffer
[4] = as §1; format: cell-based, HT-22; conditions: HT22 cells, read-out: Activity; how it was run: as §2
HT-22 [5] = assay: Neuroprotective activity in mouse HT22 cells assessed as inhibition of amyloid beta-induced cytotoxicity by measuring cell viability at 10 uM after 18 hrs by MTT assay; format: functional; conditions: HT-22, 18 h
How it was run: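 Aβ peptide was pretreated in HFIP, dried to a film, redissolved in DMSO, and aggregated at 200 µM in PBS for 24 h at 4 °C. HT22 cells (5000/well) were exposed the next day to 2 µM aggregated Aβ plus 10 µM compound for 18 h. Viability was read by MTT at 570 nm, and percent inhibition was calculated against Aβ with vehicle. Triplicate.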

Chain of Advanced glycosylation end product-specific receptor (Homo sapiens) (Q15109 whole entry): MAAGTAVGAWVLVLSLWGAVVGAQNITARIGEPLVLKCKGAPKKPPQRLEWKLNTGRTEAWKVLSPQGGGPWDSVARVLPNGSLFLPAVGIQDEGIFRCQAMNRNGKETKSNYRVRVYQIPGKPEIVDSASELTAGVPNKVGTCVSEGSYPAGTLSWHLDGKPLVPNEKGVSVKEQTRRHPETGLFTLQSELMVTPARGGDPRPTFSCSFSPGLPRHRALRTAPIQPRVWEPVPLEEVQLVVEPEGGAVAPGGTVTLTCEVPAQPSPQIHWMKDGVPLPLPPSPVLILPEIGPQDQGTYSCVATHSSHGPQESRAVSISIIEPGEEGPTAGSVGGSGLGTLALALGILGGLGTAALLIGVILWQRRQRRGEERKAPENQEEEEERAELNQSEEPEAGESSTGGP

Row | inhibition [2] | solubility [3] | SMILES | Activity (HT-22 [1]) | viability at 18 h, 10 µM [4] [%] | inhibition at 10 µM (HT-22 [5]) [%]
1 | 41.2% |  | CC(C)COC(=O)N1CCN(CCCOc2ccc(-c3nc4ccc(Oc5ccc(Cl)cc5)cc4o3)cc2)CC1 | Non-toxic |  | 
2 | inactive |  | Clc1ccc(Oc2ccc3nc(-c4ccc(OCCCN5CCOCC5)cc4)oc3c2)cc1 | Non-toxic |  | 
3 | 19.6% |  | N[C@@H]1CCN(CCCOc2ccc(-c3nc4ccc(Oc5ccc(Cl)cc5)cc4o3)cc2)C1 | Non-toxic |  | 
4 | 25.9% |  | CC(C)OC(=O)N1CCN(CCCOc2ccc(-c3nc4ccc(Oc5ccc(Cl)cc5)cc4o3)cc2)CC1 | Non-toxic |  | 54.4
5 | 25.1% | Insoluble | Clc1ccc(Oc2ccc3nc(-c4ccc(OCCCN5CCN(c6ncccn6)CC5)cc4)oc3c2)cc1 |  | 25.1 | 
6 | inactive |  | COC(=O)N1CCN(CCCOc2ccc(-c3nc4ccc(Oc5ccc(Cl)cc5)cc4o3)cc2)CC1 | Non-toxic |  | 
7 | inactive | Insoluble | Clc1ccc(Oc2ccc3nc(-c4ccc(OCCCN5CCN(c6ccccc6)CC5)cc4)oc3c2)cc1 | Non-toxic |  | 
8 | inactive |  | Clc1ccc(Oc2ccc3nc(-c4ccc(OCCCN5CCCC5)cc4)oc3c2)cc1 | Non-toxic |  | 
9 | 2.2% |  | Clc1ccc(Oc2ccc3nc(-c4ccc(OCCCN5CCCCC5)cc4)oc3c2)cc1 |  | 32.4 | 
10 | 3.3% |  | OCCN1CCN(CCCOc2ccc(-c3nc4ccc(Oc5ccc(Cl)cc5)cc4o3)cc2)CC1 |  | 3.3 | 
11 | 42.7% |  | Clc1ccc(Oc2ccc3nc(-c4ccc(OCCCN5CCNCC5)cc4)oc3c2)cc1 |  | 18.5 | 
12 | 18.5% |  | Clc1ccc(Oc2ccc3nc(-c4ccc(OCCN5CCCCC5)cc4)oc3c2)cc1 |  | 21.4 | 
13 | 6.6% |  | CCOC(=O)N1CCN(CCCOc2ccc(-c3nc4ccc(Oc5ccc(Cl)cc5)cc4o3)cc2)CC1 | Non-toxic |  | 
14 | 24.3% |  | CN1CCN(CCCOc2ccc(-c3nc4ccc(Oc5ccc(Cl)cc5)cc4o3)cc2)CC1 |  | 69.3 | 
15 | 16.6% |  | CC(C)(C)C1CCN(CCCOc2ccc(-c3nc4ccc(Oc5ccc(Cl)cc5)cc4o3)cc2)CC1 |  | 32.2 | 
16 | 24.6% |  | CC(C)(C)OC(=O)N1CCN(CCOc2ccc(-c3nc4ccc(Oc5ccc(Cl)cc5)cc4o3)cc2)CC1 | Non-toxic |  | 50.6
17 | 29.9% |  | N[C@H]1CCN(CCCOc2ccc(-c3nc4ccc(Oc5ccc(Cl)cc5)cc4o3)cc2)C1 | Non-toxic |  | 
18 | 25.7% |  | Clc1ccc(Oc2ccc3nc(-c4ccc(OCCN5CCOCC5)cc4)oc3c2)cc1 | Non-toxic |  | 
19 | 56.7% |  | Fc1ccc(Oc2ccc3nc(-c4ccc(OCCCN5CCOCC5)cc4)oc3c2)cc1 | Non-toxic |  | 

The remaining lines, values behind:

Row | SMILES | inhibition [2] | solubility [3] | Activity (HT-22 [1]) | viability at 18 h, 10 µM [4] [%] | inhibition at 10 µM (HT-22 [5]) [%]
20 | Clc1ccc(Oc2ccc3nc(-c4ccc(OCC5CCN(Cc6ccccc6)CC5)cc4)oc3c2)cc1 | 5.1% | Insoluble |  | 82.4 | 
21 | CC(C)N1CCC(Oc2ccc(-c3nc4ccc(Oc5ccc(Cl)cc5)cc4o3)cc2)CC1 | 12.7% |  |  | 86.5 | 
22 | CCN(CC)CCCOc1ccc(-c2nc3ccc(Oc4ccc(C(C)(C)C)cc4)cc3o2)cc1 | inactive |  |  | 74.1 | 
23 | CC(C)(C)c1ccc(Oc2ccc3nc(-c4ccc(OCCCN5CCOCC5)cc4)oc3c2)cc1 | inactive |  | Non-toxic |  | 
24 | CC(C)(C)OC(=O)N1CCN(CCCOc2ccc(-c3nc4ccc(Oc5cccc(C(F)(F)F)c5)cc4o3)cc2)CC1 | 22.8% |  | Non-toxic |  | 56.2
25 | CCN1CCC(COc2ccc(-c3nc4ccc(Oc5ccc(Cl)cc5)cc4o3)cc2)CC1 | 2.1% |  |  | 4.1 | 
26 | CC(C)(C)OC(=O)N[C@@H]1CCN(CCCOc2ccc(-c3nc4ccc(Oc5ccc(Cl)cc5)cc4o3)cc2)C1 | 90.2% |  |  | 63.2 | 
27 | CC(C)(C)OC(=O)N[C@@H]1CCN(CCCOc2ccc(-c3nc4ccc(Oc5ccc(C(C)(C)C)cc5)cc4o3)cc2)C1 | 26.8% |  | Non-toxic |  | 
28 | CN1CCC(Oc2ccc(-c3nc4ccc(Oc5ccc(Cl)cc5)cc4o3)cc2)CC1 | 19.5% |  |  | 74.3 | 
29 | CC(C)(C)OC(=O)N[C@H]1CCN(CCCOc2ccc(-c3nc4ccc(Oc5ccc(Cl)cc5)cc4o3)cc2)C1 | 16.6% |  |  | 58.2 | 
30 | CC(=O)N1CCC(COc2ccc(-c3nc4ccc(Oc5ccc(Cl)cc5)cc4o3)cc2)CC1 | inactive |  |  | 32.7 | 
31 | CC(C)(C)OC(=O)N1CCC(COc2ccc(-c3nc4ccc(Oc5ccc(Cl)cc5)cc4o3)cc2)CC1 | inactive |  | Non-toxic |  | 
32 | CCN(CC)CCCOc1ccc(-c2nc3ccc(Oc4ccc(Cl)cc4)cc3o2)cc1 | 4.9% |  |  | 32.1 | 
33 | CC(C)(C)c1ccc(Oc2ccc3nc(-c4ccc(OCCCN5CCCC5)cc4)oc3c2)cc1 | inactive |  | Non-toxic |  | 
34 | CC(C)(C)c1ccc(Oc2ccc3nc(-c4ccc(OCCCN5CC[C@@H](N)C5)cc4)oc3c2)cc1 | inactive |  |  | 12.8 | 
35 | CC(C)(C)OC(=O)N1CCN(CCCOc2ccc(-c3nc4ccc(Oc5ccc(F)cc5)cc4o3)cc2)CC1 | 21% |  |  | 15.2 | 62.3
36 | FC(F)(F)c1cccc(Oc2ccc3nc(-c4ccc(OCCCN5CCCCC5)cc4)oc3c2)c1 | 42.7% |  |  | 4.4 | 
37 | CC(C)N1CCC(COc2ccc(-c3nc4ccc(Oc5ccc(Cl)cc5)cc4o3)cc2)CC1 | 26.2% |  | Non-toxic |  | 

Row | SMILES | inhibition [2] | solubility [3] | Activity (HT-22 [1]) | viability at 18 h, 10 µM [4] [%] | inhibition at 10 µM (HT-22 [5]) [%]
38 | CC(C)(C)c1ccc(Oc2ccc3nc(-c4ccc(OCCCN5CC[C@H](N)C5)cc4)oc3c2)cc1 | 54.7% |  |  | 60.3 | 
39 | CC(C)(C)c1ccc(Oc2ccc3nc(-c4ccc(OCCCN5CCCCC5)cc4)oc3c2)cc1 | inactive |  |  | 49.4 | 
40 | CC(=O)N1CCC(Oc2ccc(-c3nc4ccc(Oc5ccc(Cl)cc5)cc4o3)cc2)CC1 | 20% |  | Non-toxic |  | 
41 | FC(F)(F)c1ccc(Oc2ccc3nc(-c4ccc(OCCCN5CCCCC5)cc4)oc3c2)cc1 | 44.3% |  |  | 93.4 | 
42 | Clc1ccc(Oc2ccc3nc(-c4ccc(OCC5CCNCC5)cc4)oc3c2)cc1 | inactive |  |  | 29 | 
43 | Clc1ccc(Oc2ccc3nc(-c4ccc(OC5CCNCC5)cc4)oc3c2)cc1 | 20.6% |  |  | 20.6 | 
44 | Fc1ccc(Oc2ccc3nc(-c4ccc(OCCCN5CCCCC5)cc4)oc3c2)cc1 | 30.3% |  | Non-toxic |  | 
45 | CCN(CC)CCCOc1ccc(-c2nc3ccc(Oc4ccc(F)cc4)cc3o2)cc1 | 5.4% |  | Non-toxic |  | 
46 | Clc1ccc(Oc2ccc3nc(-c4ccc(OCCCN5CCC(c6ccccc6)CC5)cc4)oc3c2)cc1 | inactive | Insoluble | Non-toxic |  | 
47 | FC(F)(F)c1ccc(Oc2ccc3nc(-c4ccc(OCCCN5CCOCC5)cc4)oc3c2)cc1 | 32.1% |  | Non-toxic |  | 
48 | CCN(CC)CCCOc1ccc(-c2nc3ccc(Oc4cccc(C(F)(F)F)c4)cc3o2)cc1 | 24.1% |  | Non-toxic |  | 
49 | CCN(CC)CCCOc1ccc(-c2nc3ccc(Oc4ccc(C(F)(F)F)cc4)cc3o2)cc1 | 34.9% |  | Non-toxic |  | 
50 | CC(C)(C)OC(=O)N1CCN(CCCOc2ccc(-c3nc4ccc(Oc5ccc(C(F)(F)F)cc5)cc4o3)cc2)CC1 | 27.8% |  |  | 7.9 | 
51 | FC(F)(F)c1cccc(Oc2ccc3nc(-c4ccc(OCCCN5CCOCC5)cc4)oc3c2)c1 | inactive |  | Non-toxic |  | 
52 | CCN1CCC(Oc2ccc(-c3nc4ccc(Oc5ccc(Cl)cc5)cc4o3)cc2)CC1 | 15.3% |  |  | 38.2 | 
53 | CC(C)(C)OC(=O)N[C@H]1CCN(CCCOc2ccc(-c3nc4ccc(Oc5ccc(C(C)(C)C)cc5)cc4o3)cc2)C1 | 61.6% |  |  | 8.2 | 
54 | CC(C)(C)OC(=O)N1CCC(Oc2ccc(-c3nc4ccc(Oc5ccc(Cl)cc5)cc4o3)cc2)CC1 | inactive |  | Non-toxic |  | 
55 | CCN(CC)CCOc1ccc(-c2nc3ccc(Oc4ccc(Cl)cc4)cc3o2)cc1 | 33.5% |  |  | 85.2 | 
